The source of these data is ChEMBL document CHEMBL1141840, “Antifungal metabolites from the marine sponge Pachastrissa sp.: new bengamide and bengazole derivatives” (1999).

One assay relates to Candida albicans. Put plainly: Antifungal activity against Candida albicans CIP 118079 after 24 hrs by liquid-phase turbidimetric system. Type of assay: functional. Particulars: for MIC: CIP 118079, 24 h. The method in brief: (§1)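 Fungal growth followed in liquid culture by turbidimetry, read automatically every 30 min over 24 h, with compounds tested at various concentrations.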

For the next assay, the system named is Saccharomyces cerevisiae. The assay is described as follows: Antimicrobial activity against Saccharomyces cerevisiae ATCC 28383 after 24 hrs by liquid-phase turbidimetric system. Type of assay: functional, organism-based. The method in brief:
as §1

≈ marks a conversion by molar mass, not a printed value. Calls of active or inactive are those of the source. The rule behind the calls is not given here.

Compound `CCCCCCCCCCCCCC(=O)O[C@@H](C)[C@@H](O)[C@@H](O)C[C@@H](O)c1coc(Cc2cnco2)n1` returned an MIC against Candida albicans of 0.8 µg/mL (≈ 1.57 µM). Moreover, in the assay with Saccharomyces cerevisiae, the result was inactive.

Turning to `CCCCCCCCCCCCCC(=O)O[C@H](C[C@H](O)[C@H](O)[C@H](C)O)c1coc(Cc2cnco2)n1`, the MIC in the assay on Candida albicans is 0.8 µg/mL (≈ 1.57 µM). Also, the result in the assay with Saccharomyces cerevisiae was inactive.

Take `CCCCCCCCCCCCCC(=O)O[C@H]1CC[C@H](NC(=O)[C@H](OC)[C@H](O)[C@@H](O)[C@H](O)/C=C/C(C)C)C(=O)NC1`: the result in the assay on Candida albicans and with Saccharomyces cerevisiae was inactive.

Consider `CCCCCCCCCCCCCC(=O)O[C@H]1CC[C@H](NC(=O)[C@H](OC)[C@H](O)[C@@H](O)[C@H](O)/C=C/C(C)C)C(=O)N(C)C1`, for which the result in the assay with Candida albicans and in the assay with Saccharomyces cerevisiae was inactive.

Regarding `CCCCCCCCCCCCCCC(=O)O[C@@H](C)[C@@H](O)[C@@H](O)C[C@@H](O)c1coc(Cc2cnco2)n1`, 0.8 µg/mL (≈ 1.53 µM) was the least that counted as inhibitory with Candida albicans (MIC). In addition, the outcome in the assay with Saccharomyces cerevisiae was inactive.

`C[C@H](O)[C@@H](O)[C@@H](O)C[C@@H](O)c1coc(Cc2cnco2)n1`: the result in the assay on Candida albicans and in the assay on Saccharomyces cerevisiae was inactive.

`CC(C)CCCCCCCCCCCCC(=O)O[C@H](C[C@H](O)[C@H](O)[C@H](C)O)c1coc(Cc2cnco2)n1` showed an MIC in the assay on Candida albicans of 0.8 µg/mL (≈ 1.49 µM). For the same compound, the outcome in the assay with Saccharomyces cerevisiae was inactive.

As for `CO[C@@H](C(=O)N[C@H]1CC[C@H](OC(=O)CCCCCCCCCCCC(C)C)CNC1=O)[C@H](O)[C@@H](O)[C@H](O)/C=C/C(C)C`, the result in the assay on Candida albicans and with Saccharomyces cerevisiae was inactive.

For `CCCCCCCCCCCCCCC(=O)O[C@H](C[C@H](O)[C@H](O)[C@H](C)O)c1coc(Cc2cnco2)n1`, in the assay with Candida albicans, the MIC worked out at 0.8 µg/mL (≈ 1.53 µM). The result in the assay on Saccharomyces cerevisiae was inactive.

Regarding `CC(C)CCCCCCCCCCCCC(=O)O[C@@H](C)[C@@H](O)[C@@H](O)C[C@@H](O)c1coc(Cc2cnco2)n1`, in the assay on Candida albicans, the minimum inhibitory concentration (MIC) was 0.8 µg/mL (≈ 1.49 µM). For the same compound, the result with Saccharomyces cerevisiae was inactive.

Take `CCCCCCCCCCCCCCCC(=O)O[C@@H](C)[C@@H](O)[C@@H](O)C[C@@H](O)c1coc(Cc2cnco2)n1`: 0.8 µg/mL (≈ 1.49 µM) was the least that counted as inhibitory with Candida albicans (MIC). Also, the result in the assay with Saccharomyces cerevisiae was inactive.

As to `CC(C)CCCCCCCCCCCC(=O)O[C@H](C[C@H](O)[C@H](O)[C@H](C)O)c1coc(Cc2cnco2)n1`, in the assay with Candida albicans, the MIC was 0.8 µg/mL (≈ 1.53 µM). For the same compound, the result in the assay on Saccharomyces cerevisiae was inactive.

For `CO[C@@H](C(=O)N[C@H]1CCCCNC1=O)[C@H](O)[C@@H](O)[C@H](O)/C=C/C(C)C`, the result in the assay with Candida albicans and with Saccharomyces cerevisiae was inactive.

The compound `CCCCCCCCCCCCCCCC(=O)O[C@H](C[C@H](O)[C@H](O)[C@H](C)O)c1coc(Cc2cnco2)n1` gave an MIC against Candida albicans of 0.8 µg/mL (≈ 1.49 µM). The result in the assay with Saccharomyces cerevisiae was inactive.

With `CC(C)CCCCCCCCCCCC(=O)O[C@@H](C)[C@@H](O)[C@@H](O)C[C@@H](O)c1coc(Cc2cnco2)n1`, the MIC in the assay on Candida albicans was determined as 0.8 µg/mL (≈ 1.53 µM). The outcome in the assay with Saccharomyces cerevisiae was inactive.
